Screening results (PubChem BioAssay)
STAT1 act: STAT1 signaling activators, primary screen, cell-based, HTS, luciferase reporter; NIH 3T3 STAT1-luciferase reporter, IFN-gamma, luminescence; 100% = IFN-gamma alone, no compound; 2.6% of 200,000 active; activation (% of control), % at 5.5 µM;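 active = activation above the screen-wide mean activation plus 3 SD, cut at about 130% in these data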;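 also: raw ratio to IFN-gamma control signal so 100% means no change and 0% no light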
NF-kB neuron act: activators of NF-kB expression in neurons, primary screen, cell-based, HTS; 1.6% of 190,000 active; human neuronal cells, NF-kB reporter expression; hits give high values; AID 1239, 2008; fold change at 12.5 µM; in the data active = fold change above about 3.3
STAT1 blocker: STAT1 signaling inhibitors, primary screen, cell-based, HTS, luciferase reporter; NIH 3T3 STAT1-luciferase reporter, IFN-gamma, luminescence; inhibition, % at 5.5 µM; 0.35% of 200,000 active;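 active = inhibition above a set limit, the mean inhibition across all tested compounds plus 3 SD, cut at about 34% in these data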;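 also: 0% = IFN-gamma with DMSO and 100% = IFN-gamma with 300 µM nifuroxazide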
STAT3 act: IL-6 driven STAT3 reporter potentiators, primary screen, U3A cells, luciferase, luminescence, MLSCN library; activation (% of control), % at 5.6 µM; 0.91% of 190,000 active; IL-6 STAT3-luciferase reporter; 100% = signal with IL-6 EC80 alone;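 active = activation above the screen-wide mean of compound activation plus 3 SD, cut at about 130% in these data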;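 also: 0% = background luminescence of wells with medium and substrate only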
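Test system: STAT3-luciferase reporter U3A cells; Detection: reporter luminescence signal; Times: 1 h compound pre-exposure, 6 h IL-6 stimulation, 37 °C; Benchmarks: IL-6-only high control; Also added: IL-6 stimulus at 33 ng/mL final.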
APP 5'UTR act: activators of APP 5'UTR luciferase reporter, primary screen, SH-SY5Y cells; SH-SY5Y APP 5'UTR luciferase reporter, luminescence; zero percent = DMSO vehicle wells; activation, % at 2 µM; 1% of 190,000 active;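 active = activation above a set limit, based on mean plus 3 SD of controls, cut at about 140% in these data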
STAT3 inh: IL-6 driven STAT3 reporter inhibitors, primary screen, U3A cells, luciferase, luminescence, MLSCN library. IL-6 STAT3-luciferase reporter; host cell line lacks STAT1. inhibition, % at 5.5 µM. 0.89% of 190,000 active;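 active = inhibition above the mean inhibition across all screened compounds plus 3 SD, cut at about 44% in these data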;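 also: 0% = DMSO only wells and 100% = 100 µM nifuroxazide control wells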
STAT1 act conf: STAT1 signaling activators, confirmation, cell-based, HTS, luciferase reporter. shares compounds with STAT1 act. 97% of 1,200 active. activation (% of control), % at 5.7 µM. AID 1262, 2008. NIH 3T3 STAT1-luciferase reporter, IFN-gamma potentiation, luminescence; 100% = IFN-gamma EC80 alone, no compound;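 active = activation above a set limit carried over from the earlier primary STAT1 screen, cut at about 140% in these data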;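 also: simple ratio to median IFN-gamma plus DMSO wells so 0% means no light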
NFkB act: NF-kB reporter activators, TNF-alpha stimulated, counter-screen for STAT1 activator project, cell-based, HEK293T, luciferase luminescence | activation (% of control), % at 5.7 µM | 100% = TNF-alpha with vehicle only | 43% of 1,200 active | AID 1306, 2008 | shares compounds with STAT1 act;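 active = activation above the mean of solvent-only control wells plus 3 SD, set per campaign, cut at about 130% in these data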;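 also: TNF-alpha given at a submaximal dose yielding about 80% of full reporter signal; values are well signal over median control so 100% means no change and 0% no light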
STAT3 act STAT1c: STAT3 reporter activation by STAT1 hits, confirmation, counter-screen for STAT1 activator project, U3A cells, luciferase, luminescence. shares compounds with STAT1 act. IL-6; cells lack STAT1; 100 = IL-6 alone, no compound effect. activation (% of control), % at 5.7 µM. 46% of 1,200 active. AID 1316, 2008;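 active = activation above the solvent-only control well mean plus 3 SD, set per plate batch, cut at about 110% in these data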;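 also: 0% = no luminescence and 100% = median IL-6 plus DMSO wells; higher means more STAT3 reporter activation so hits are non-selective activators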
* hit, by the source's call; . = no result shown. Sampled rows, rich in hits. Any-hit rate of the full collection: about 5.1%.

SMILES	STAT1 act	NF-kB neuron act	STAT1 blocker	STAT3 act	APP 5'UTR act	STAT3 inh	STAT1 act conf	NFkB act	STAT3 act STAT1c
CNC(=O)c1sc2nc(-c3ccc(OC)cc3)cn2c1C	164.5*	4.78*	-71.1	106.2	145.5*	-2.7	187.8*	134.6*	105.0
COc1cc(/C=N/O)ccc1OCc1ccc(Cl)cc1	155.2*	8.39*	-59.3	84.7	191.2*	22.4	282.9*	147.5*	141.1*
CNC(=O)c1ccc(-c2nc(-c3ccccc3)cs2)cc1	168.9*	2.41	-79.3	92.9	71.0	13.2	174.3*	132.0	92.4
Cc1occc1C(=O)NNC(=O)C1CCCCC1	99.0	1.17	1.1	96.2	13.4	2.1	.	.	.
O=C(CCS(=O)(=O)c1ccccc1)NCCS(=O)(=O)c1ccccc1	99.4	1.11	1.2	103.0	0.3	-1.2	.	.	.
CCOC(=O)c1sc(/N=C/c2ccc(O)cc2O)cc1C	117.1	2.2	-19.5	96.5	4.9	6.9	.	.	.
COc1cc2c(cc1OC)CN(C(C)C(=O)N1CCc3ccccc31)CC2 (stereo unspecified)	105.2	0.86	-5.6	106.1	-1.9	-10.6	.	.	.
C/C(=N\NC(=O)c1ccco1)c1ccc(NC(=O)c2cccs2)cc1	154.2*	1.1	-60.8	97.3	57.9	0.7	111.0	119.4	97.8
Clc1ccc(SCc2cn3cccnc3n2)cc1	123.8	1.77	-26.0	97.7	3.0	6.8	.	.	.
Cc1cccc(Nc2nc(-c3ccccn3)cs2)n1	191.1*	5.63*	-89.8	91.7	210.5*	12.9	270.7*	139.4*	110.2
Cc1ccc(Nc2n[nH]c(C)c2[N+](=O)[O-])cc1C	191.0*	7.72*	-100.2	109.9	209.5*	-12.0	239.3*	146.9*	117.4*
Cc1c(-c2nc(N)nc(Nc3ccc(F)cc3)n2)oc2ccccc12	155.9*	3.33*	-64.9	102.1	151.7*	0.5	183.0*	142.2*	106.2
CCCc1nn(C)c(C(=O)Nc2ccccc2)c1Cl	170.4*	0.6	-77.4	88.8	155.9*	9.6	199.3*	132.4	105.2
CCOC(=O)CN1C(=O)C2(OCCCO2)c2ccccc21	104.5	1.7	-4.9	106.2	14.4	-4.8	.	.	.
Cc1cc(NC(=O)c2ccc3c(c2)OCCO3)ccc1NC(=O)c1cc2ccccc2o1	110.7	0.43	-10.7	84.2	27.7	20.4	.	.	.
CCOC(=O)c1sc(NC(=O)c2sccc2C)cc1C	151.6*	12*	-56.1	82.0	154.0*	27.4	252.0*	129.3	101.4
CCOCCCNC(=O)C(c1ccc(OC)cc1)N(Cc1cccs1)C(=O)c1ccccn1 (stereo unspecified)	100.7	1.68	-1.9	106.0	2.3	-3.6	.	.	.
COc1ccc(-n2ncc3c(NCC(C)C)ncnc32)cc1	166.3*	6.97*	-68.7	81.7	195.4*	26.2	259.9*	117.7	97.7
O=C(O)c1ccccc1C(=O)Nc1ccc(-c2csc(-c3ccccc3)n2)cc1	157.4*	1.74	-64.2	97.7	59.6	3.6	141.4*	122.8	100.2
CCOC(=O)c1ccc(N/C=C/C(=O)c2ccc(OC)cc2)cc1	98.0	1.56	2.3	90.5	4.6	17.1	.	.	.
NC(=O)c1ccsc1NC(=O)c1coc2ccccc2c1=O	166.1*	2.16	-71.4	90.6	166.9*	19.1	217.2*	129.8	112.6*
C=CCNc1ncnc2c1cnn2-c1ccc(OC)cc1	177.7*	4.54*	-84.7	71.4	148.5*	36.5	233.9*	126.0	107.6
O=C(Nc1ccc(F)cc1)NC1CCN(Cc2ccccc2)CC1	95.1	0.9	5.3	97.7	-7.5	2.6	.	.	.
CC(=O)Nc1ccc(NC(=O)c2ccco2)cc1	107.2	1.13	-7.8	106.8	16.1	-2.2	.	.	.
CCOc1ccc(-c2nnc(-c3ccc(OC)cc3)o2)cc1	105.1	1.56	-7.8	94.8	6.8	7.7	.	.	.
SMILES	STAT1 act	NF-kB neuron act	STAT1 blocker	STAT3 act	APP 5'UTR act	STAT3 inh	STAT1 act conf	NFkB act	STAT3 act STAT1c
O=C(/C=C/c1cn(-c2ccccc2)nc1-c1cccnc1)c1ccco1	89.1	0.31	10.5	91.4	-4.8	14.1	.	.	.
COc1ccccc1/C=N\N=C(\N)c1ccccn1	161.7*	2.73	-69.8	94.3	57.3	10.9	190.1*	124.1	107.8
N#C/C(=C/c1ccc(N2CCCCC2)o1)C(=O)Nc1ccc(Cl)cc1	154.9*	1.53	-64.6	84.0	35.5	25.7	182.5*	130.5	89.8
CSc1ccccc1NC(=O)COc1ccccc1Cl	101.4	1.43	-1.6	95.5	2.2	8.3	.	.	.
COc1ccccc1/C=C/C(=O)NCCC1=CCCCC1	158.8*	0.97	-65.2	112.9	52.1	-7.8	169.6*	128.4	133.8*
CCOC(=O)C1C(=O)C=C(Nc2ccccc2F)CC1c1ccccc1 (stereo unspecified)	117.2	1.88	-19.2	116.6	9.8	-19.1	.	.	.
O=C(/C=C/c1ccc(F)cc1)Nc1nc2ccccc2[nH]1	153.7*	1.87	-60.1	92.2	160.8*	11.9	188.7*	118.9	90.7
COc1ccc(-c2cn3cc(C)ccc3n2)cc1Br	175.1*	6.76*	-84.3	80.5	164.5*	23.3	235.8*	103.5	86.1
S=c1[nH]nc(C2CC2)n1Cc1ccco1	99.1	1.4	0.9	97.2	-2.5	3.6	.	.	.
CC1(C(=O)NCCN2CCOCC2)C=CC2(CCCCC2)N1C(=O)c1ccccc1 (stereo unspecified)	103.9	1.58	-4.3	98.8	12.0	-1.4	.	.	.
CCOc1ccc2nc(SCC#N)c(C#N)cc2c1	165.0*	1.72	-71.1	82.0	18.7	24.6	165.6*	111.0	86.2
CCn1c(C)nc2cc(C(=O)OC(C(F)(F)C(F)F)C(F)(F)C(F)F)ccc21	182.5*	0.9	-90.2	107.7	-1.7	-2.6	181.8*	120.1	114.7*
